Measured values from ChEMBL document CHEMBL1135162, “Synthesis and evaluation of N-substituted 1,4-oxazepanyl Sordaricins as selective fungal EF-2 inhibitors” (2002).
Values after ≈ are worked out from the molar mass of the structure shown.

Assays:
Format in all cases: functional
[1] = system: Candida albicans; assay: Tested for in vitro antifungal activity against Candida albicans ATCC 64550
In short: (§1)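 Microplate growth assay in RPMI1640 medium buffered at pH 7.0, incubated at 35 °C. MIC is the lowest test-compound concentration that inhibits fungal growth by 80%.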

[2] = system: Candida parapsilosis; assay: Tested for in vitro antifungal activity against Candida parapsilosis ATCC 90018; conditions: Lodderomyces parapsilosis; in short: as §1
[3] = system: Candida albicans; assay: Tested for in vitro antifungal activity against Candida albicans SANK51486; in short: as §1
[4] = system: Candida albicans; assay: Tested for in vitro antifungal activity against Candida albicans TIMM3164; in short: as §1
[5] = system: Candida tropicalis; assay: Tested for in vitro antifungal activity against Candida tropicalis ATCC750; in short: as §1
[6] = system: Candida albicans; assay: Tested for in vitro antifungal activity against Candida albicans ATCC 24433 in the presence of horse serum (20%)
In short: (§2)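 RPMI1640 medium buffered at pH 7.0, with 20% horse serum added for the incubation. Microplates incubated at 35 °C. MIC is the lowest concentration giving 80% inhibition of fungal growth.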

[7] = system: Aspergillus fumigatus; assay: Tested for in vitro antifungal activity against Aspergillus fumigatus ATCC 26430
In short: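 Mould grown in microplates in RPMI1640 buffered at pH 7.0, incubated at 30 °C. MIC is the lowest test-compound concentration that inhibits growth by 80%.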

[8] = system: Nakaseomyces glabratus; assay: Tested for in vitro antifungal activity against Candida glabrata ATCC 90030; in short: as §1
[9] = system: Candida albicans; assay: Tested for in vitro antifungal activity against Candida albicans ATCC 24433; in short: as §1
[10] = system: Cryptococcus neoformans; assay: Tested for in vitro antifungal activity against Cryptococcus neoformans TIMM1855
In short: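 Yeast grown in microplates in yeast nitrogen base buffered at pH 7.0, incubated at 35 °C. MIC is the lowest concentration inhibiting growth by 80%.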

[11] = system: Candida albicans; assay: Tested for in vitro antifungal activity against Candida albicans SANK51486 in the presence of horse serum (20%); in short: as §2

CO[C@H]1CN(CC2=CCCCC2)C[C@H](OCC23C[C@@H]4[C@H](C)CC[C@H]4C4(C=O)CC2C=C(C(C)C)C34C(=O)O)O[C@@H]1C (some centres undefined)
MIC [1]: 0.125 µg/mL (≈ 0.219 µM) | MIC [2]: > 16 µg/mL | MIC [3]: 0.063 µg/mL (≈ 0.111 µM) | MIC [4]: 0.125 µg/mL (≈ 0.219 µM) | MIC [5]: 1 µg/mL (≈ 1.76 µM) | MIC [6]: 8 µg/mL | MIC [7]: > 16 µg/mL | MIC [8]: 4 µg/mL (≈ 7.02 µM) | MIC [9]: 0.125 µg/mL (≈ 0.219 µM) | MIC [10]: 8 µg/mL (≈ 14 µM) | MIC [11]: 4 µg/mL

C=C(Br)CN1C[C@H](OCC23C[C@@H]4[C@H](C)CC[C@H]4C4(C=O)CC2C=C(C(C)C)C34C(=O)O)O[C@H](C)[C@@H](OC)C1 (some centres undefined)
MIC [1]: 0.031 µg/mL (≈ 0.0521 µM) | MIC [2]: > 16 µg/mL | MIC [3]: 0.016 µg/mL (≈ 0.0269 µM) | MIC [4]: 0.031 µg/mL (≈ 0.0521 µM) | MIC [5]: 0.125 µg/mL (≈ 0.21 µM) | MIC [6]: 1 µg/mL | MIC [7]: > 16 µg/mL | MIC [8]: 0.25 µg/mL (≈ 0.42 µM) | MIC [9]: 0.031 µg/mL (≈ 0.0521 µM) | MIC [10]: 0.25 µg/mL (≈ 0.42 µM) | MIC [11]: 0.5 µg/mL

C=CCCN1C[C@H](OCC23C[C@@H]4[C@H](C)CC[C@H]4C4(C=O)CC2C=C(C(C)C)C34C(=O)O)O[C@H](C)[C@@H](OC)C1 (some centres undefined)
MIC [1]: 0.25 µg/mL (≈ 0.472 µM) | MIC [2]: > 16 µg/mL | MIC [3]: 0.063 µg/mL (≈ 0.119 µM) | MIC [4]: 0.125 µg/mL (≈ 0.236 µM) | MIC [5]: 1 µg/mL (≈ 1.89 µM) | MIC [7]: > 16 µg/mL | MIC [8]: 4 µg/mL (≈ 7.55 µM) | MIC [9]: 0.125 µg/mL (≈ 0.236 µM) | MIC [10]: > 16 µg/mL

CO[C@H]1CN(CC=C(Cl)Cl)C[C@H](OCC23C[C@@H]4[C@H](C)CC[C@H]4C4(C=O)CC2C=C(C(C)C)C34C(=O)O)O[C@@H]1C (some centres undefined)
MIC [1]: 0.063 µg/mL (≈ 0.108 µM) | MIC [2]: > 16 µg/mL | MIC [3]: ≤ 0.031 µg/mL | MIC [4]: ≤ 0.031 µg/mL | MIC [5]: 0.5 µg/mL (≈ 0.855 µM) | MIC [6]: 2 µg/mL | MIC [7]: > 16 µg/mL | MIC [8]: 1 µg/mL (≈ 1.71 µM) | MIC [9]: ≤ 0.031 µg/mL | MIC [10]: 8 µg/mL (≈ 13.7 µM) | MIC [11]: 1 µg/mL

C=C(Cl)CN1C[C@H](OCC23C[C@@H]4[C@H](C)CC[C@H]4C4(C=O)CC2C=C(C(C)C)C34C(=O)O)O[C@H](C)C1 (some centres undefined)
MIC [1]: 0.031 µg/mL (≈ 0.0613 µM) | MIC [2]: 8 µg/mL (≈ 15.8 µM) | MIC [3]: 0.016 µg/mL (≈ 0.0316 µM) | MIC [4]: 0.031 µg/mL (≈ 0.0613 µM) | MIC [5]: 0.125 µg/mL (≈ 0.247 µM) | MIC [6]: 0.5 µg/mL | MIC [7]: > 16 µg/mL | MIC [8]: 0.125 µg/mL (≈ 0.247 µM) | MIC [9]: 0.031 µg/mL (≈ 0.0613 µM) | MIC [10]: 16 µg/mL (≈ 31.6 µM) | MIC [11]: 0.25 µg/mL

C=CCN1C[C@H](OCC23C[C@@H]4[C@H](C)CC[C@H]4C4(C=O)CC2C=C(C(C)C)C34C(=O)O)O[C@H](C)[C@@H](OC)C1 (some centres undefined)
MIC [1]: 0.063 µg/mL (≈ 0.122 µM) | MIC [2]: > 16 µg/mL | MIC [3]: 0.031 µg/mL (≈ 0.0601 µM) | MIC [4]: 0.063 µg/mL (≈ 0.122 µM) | MIC [5]: 0.5 µg/mL (≈ 0.97 µM) | MIC [6]: 0.25 µg/mL | MIC [7]: > 16 µg/mL | MIC [8]: 0.25 µg/mL (≈ 0.485 µM) | MIC [9]: 0.063 µg/mL (≈ 0.122 µM) | MIC [10]: > 16 µg/mL | MIC [11]: 0.25 µg/mL

CO[C@H]1CN(CC=C(C)C)C[C@H](OCC23C[C@@H]4[C@H](C)CC[C@H]4C4(C=O)CC2C=C(C(C)C)C34C(=O)O)O[C@@H]1C (some centres undefined)
MIC [1]: 0.5 µg/mL (≈ 0.92 µM) | MIC [2]: > 16 µg/mL | MIC [3]: 0.125 µg/mL (≈ 0.23 µM) | MIC [4]: 0.25 µg/mL (≈ 0.46 µM) | MIC [5]: 2 µg/mL (≈ 3.68 µM) | MIC [6]: 2 µg/mL | MIC [7]: > 16 µg/mL | MIC [8]: 16 µg/mL (≈ 29.4 µM) | MIC [9]: 0.25 µg/mL (≈ 0.46 µM) | MIC [10]: > 16 µg/mL | MIC [11]: 1 µg/mL

COc1cccc(CN2C[C@H](OCC34C[C@@H]5[C@H](C)CC[C@H]5C5(C=O)CC3C=C(C(C)C)C45C(=O)O)O[C@H](C)[C@@H](OC)C2)c1 (some centres undefined)
MIC [1]: 0.125 µg/mL (≈ 0.21 µM) | MIC [2]: > 16 µg/mL | MIC [3]: ≤ 0.031 µg/mL | MIC [4]: 0.063 µg/mL (≈ 0.106 µM) | MIC [5]: 0.5 µg/mL (≈ 0.839 µM) | MIC [6]: 2 µg/mL | MIC [7]: > 16 µg/mL | MIC [8]: 8 µg/mL (≈ 13.4 µM) | MIC [9]: 0.063 µg/mL (≈ 0.106 µM) | MIC [10]: 2 µg/mL (≈ 3.36 µM) | MIC [11]: 2 µg/mL

OC(Cn1cncn1)(Cn1cncn1)c1ccc(F)cc1F [FLUCONAZOLE]
MIC [1]: 4 µg/mL (≈ 13.1 µM) | MIC [4]: 4 µg/mL (≈ 13.1 µM)

CO[C@H]1CN(Cc2ccc(C)cc2)C[C@H](OCC23C[C@@H]4[C@H](C)CC[C@H]4C4(C=O)CC2C=C(C(C)C)C34C(=O)O)O[C@@H]1C (some centres undefined)
MIC [1]: 0.125 µg/mL (≈ 0.216 µM) | MIC [2]: > 16 µg/mL | MIC [3]: ≤ 0.031 µg/mL | MIC [4]: 0.125 µg/mL (≈ 0.216 µM) | MIC [5]: 1 µg/mL (≈ 1.72 µM) | MIC [6]: 8 µg/mL | MIC [7]: > 16 µg/mL | MIC [8]: 2 µg/mL (≈ 3.45 µM) | MIC [9]: 0.063 µg/mL (≈ 0.109 µM) | MIC [10]: > 16 µg/mL | MIC [11]: 2 µg/mL

C/C=C/C=C\C(=O)O[C@H]1[C@H](O)[C@H](OCC23C[C@@H]4[C@H](C)CC[C@H]4C4(C=O)CC2C=C(C(C)C)C34C(=O)O)O[C@H](C)[C@H]1OC (some centres undefined)
MIC [1]: 0.5 µg/mL (≈ 0.852 µM) | MIC [2]: > 4 µg/mL | MIC [3]: 0.25 µg/mL (≈ 0.426 µM) | MIC [4]: 0.5 µg/mL (≈ 0.852 µM) | MIC [5]: 0.5 µg/mL (≈ 0.852 µM) | MIC [6]: 4 µg/mL | MIC [7]: > 4 µg/mL | MIC [8]: > 4 µg/mL | MIC [9]: 0.5 µg/mL (≈ 0.852 µM) | MIC [10]: 0.25 µg/mL (≈ 0.426 µM)
